Compound activity (PubChem)
MC4R ag barr = agonists of human melanocortin 4 receptor (MC4R) beta-arrestin | U2OS MC4R beta-arrestin complementation, luminescence; percent of melanotan II response, DMSO zero | P32245 | AID 540308 | activation, % at 8.9 µM | 0.98% of 360,000 active;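 active = activation above a per-plate cutoff, the mean activation of sample wells on that plate plus 3 SD, cut at about 8% in these data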
Target sequence (P32245 whole entry, looked up): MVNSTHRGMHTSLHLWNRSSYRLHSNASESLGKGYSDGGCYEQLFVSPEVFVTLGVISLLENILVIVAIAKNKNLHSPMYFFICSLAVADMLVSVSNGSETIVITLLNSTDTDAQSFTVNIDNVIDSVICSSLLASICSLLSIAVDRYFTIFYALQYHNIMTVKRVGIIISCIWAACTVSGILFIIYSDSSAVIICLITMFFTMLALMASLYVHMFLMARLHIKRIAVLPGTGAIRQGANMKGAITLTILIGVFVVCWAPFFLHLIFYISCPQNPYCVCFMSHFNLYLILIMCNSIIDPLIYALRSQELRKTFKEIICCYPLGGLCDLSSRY
NTR1 agonist = NTR1 (human) agonism; P30989; NTR1-U2OS beta-arrestin-GFP spot imaging, agonist mode; activation, % at 20 µM; 0.17% of 330,000 active; AID 493036;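 active = activation at or above 40% of the spot to cytoplasm intensity ratio, with at least 20 cells analyzed; inconclusive = wells under 20 cells, flagged as cytotoxic or low count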
MC4R antag cAMP = human MC4R antagonism in cAMP assay; P32245; inhibition, % at 6.5 µM; 0.48% of 360,000 active; MC4R-expressing cells, MTII-stimulated cAMP, LANCE TR-FRET;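 active = inhibition above its plate's cutoff, the mean of tested wells on that plate plus 3 SD, cut at about 29% in these data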
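Material: human MC4R-expressing U2OS cells. Probe or stimulus: Melanotan II challenge. Dosing: 6.5 µM single dose. Times: 30-min compound, 1-h challenge, 1-h detection, room temperature. Technique: TR-FRET with Eu-cAMP and labeled anti-cAMP, 671 nm. Replication: singlicate.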
Exocytosis inh = lytic granule exocytosis inhibition. TALL-104 LAMP-1 surface exposure, flow cytometry; cells stimulated with thapsigargin and PMA. inhibition, % at 10 µM. 0.66% of 360,000 active;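 active = inhibition above about 55%, limit read from the data; inconclusive = no clear call, values can overlap the other calls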
A1 inh = inhibitors of the anti-apoptotic protein A1, read as caspase activation. caspase activation, % (concentration not given with the values). 0.066% of 330,000 active. MEF A1-2A-BIM cells, Caspase-Glo 3/7 luminescence, 3 h; percent of clofoctol response, vehicle zero. AID 2462;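 active = over half of replicate activation scores above 10%, or exactly half above 10 with the replicate mean above 10; inconclusive = replicate mean below 10 yet half the replicates above 10; inactive = over half of replicates below 10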
sPLA2-III inh = Blocks human group III sPLA2 activity; inhibition, % at 12.2 µM; Q9NZ20; QFRET BODIPY PC-A2 liposome hydrolysis, fluorescence; 0.56% of 370,000 active;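 active = inhibition above mean plus 3 SD of compounds lying within the high and low control bounds, cut at about 19% in these data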
Granule exo CP1 = blocks lytic granule exocytosis; shares compounds with Exocytosis inh; TALL-104 cells, LAMP-1 externalization, flow cytometry; stimulated with PMA plus thapsigargin; inhibition, % at 10 µM; 11% of 1,500 active; in the data active = inhibition above about 60%
Each line names hits and unclear results; the compound was inactive in the other large screens (follow-up assays come after a bar, where shown). Most compounds without a hit are left out; they make up all but 2.5% or so of the library.

COc1ccc(CCN2CCCC(CN(C)Cc3cccc(OC)c3)C2)cc1 (stereo unspecified)	Exocytosis inh 56.2, A1 inh inconclusive | Granule exo CP1 inactive
O=C(N/N=C/c1cc(O)ccc1Br)c1cccnc1	none
COC(=O)[C@]12C[C@H](CC(=O)NCCc3ccccc3OC)C(=O)N(Cc3ccc(Cl)cc3Cl)C1=C[C@H](C1CCCC1)O[C@@H]2C	none (no result: MC4R ag barr, NTR1 agonist, MC4R antag cAMP, Exocytosis inh, A1 inh)
Cc1ccc(-n2cc(-c3ccccc3)c3c(N4CCN(C)CC4)ncnc32)cc1	Exocytosis inh 69 | Granule exo CP1 inactive
CCc1ccc(N(C(C)=O)C2C=CS(=O)(=O)C2)cc1 (stereo unspecified)	Exocytosis inh 75 | Granule exo CP1 inactive
CCOc1ccc(NC(=O)CC(Cc2cc(C)cc(C)c2)C(=O)O)cc1 (stereo unspecified)	none
O=c1c2cc([N+](=O)[O-])ccc2sn1-c1ccccc1	none (no result: NTR1 agonist, A1 inh)
O=C(NCC1CC1(Cl)Cl)Nc1ccc(Cl)c(Cl)c1 (stereo unspecified)	Exocytosis inh 90 | Granule exo CP1 inactive
O=C(Nc1ccccc1-c1nnc(SCc2ccccc2)o1)c1ccccc1	Exocytosis inh 67.0 | Granule exo CP1 inactive
O=C(Nc1ccccc1N1CCCCC1)c1ccc(-c2cc(Cl)ccc2Cl)o1	none
Cc1ccc2nc(CN(C)C(=O)[C@H](CCc3ccccc3)NC(=O)[C@H]3O[C@@H](n4cnc5c(N)ncnc54)[C@H](O)[C@@H]3O)[nH]c2c1	none (no result: MC4R ag barr, NTR1 agonist, MC4R antag cAMP, Exocytosis inh, A1 inh)
Cc1ccc2oc(C(=O)N(C)Cc3ccc(C)o3)c(C)c2c1	Exocytosis inh 80.8 | Granule exo CP1 inactive
Cc1ccc(C)c(NC(=O)CNS(=O)(=O)c2ccc3[nH]c(=O)oc3c2)c1	none (no result: MC4R ag barr, NTR1 agonist, MC4R antag cAMP, Exocytosis inh, A1 inh)
COc1ccc2c(COC(=O)c3cccc(S(=O)(=O)NCC(C)C)c3)cc(=O)oc2c1	none
Cc1cc(C)cc(-c2c(C(=O)c3ccccc3)[nH]c(N)c2C(=O)NCCc2c[nH]c3ccccc23)c1	none (no result: MC4R ag barr, NTR1 agonist, MC4R antag cAMP, Exocytosis inh, A1 inh)
c1ccc(C2=NOC(c3nnc(-c4ccccc4)o3)C2)cc1 (stereo unspecified)	Exocytosis inh 91 | Granule exo CP1 inactive
Cc1c([N+](=O)[O-])cc(N2C(=O)C=CC2=O)cc1[N+](=O)[O-]	none (no result: NTR1 agonist, A1 inh, sPLA2-III inh)
S=c1nccc(-c2ccc3c(c2)CCO3)[nH]1	Exocytosis inh 59 | Granule exo CP1 inactive
O=C(CCN1CCN(C(=O)c2ccccc2)CC1)c1ccc(Br)cc1	Exocytosis inh 81.6 | Granule exo CP1 inactive
O=C(Nc1ccc2nc(-c3cccs3)c(-c3cccs3)nc2c1)N1CCOCC1	Exocytosis inh 100.9 | Granule exo CP1 99.3
CC(=O)Nc1ccc(SC[C@H](CC(C)C)N2CCN(CCc3ccccc3)CCC2=O)cc1	Exocytosis inh 66.0 | Granule exo CP1 inactive
CC1=C(C(=O)N(C(C)C)C(C)C)CC(CC(=O)NC2CC2)C(=O)N1Cc1ccc(C(C)(C)C)cc1 (stereo unspecified)	none (no result: MC4R ag barr, NTR1 agonist, MC4R antag cAMP, A1 inh)
CCCCOc1ccc(C(=O)NC2CCCCN(Cc3ccccc3C)C2=O)cc1 (stereo unspecified)	none (no result: MC4R ag barr, NTR1 agonist, MC4R antag cAMP, Exocytosis inh, A1 inh)
CCOc1ncccc1C(=O)OCC(=O)Nc1cccc(C(C)=O)c1	none
CC1(c2ccccc2)NC(=O)N(CC#N)C1=O (stereo unspecified)	none
CC(C)CC(=O)NC1(C(F)(F)F)NC(=O)N(c2ccccc2)C1=O (stereo unspecified)	Exocytosis inh 90.5 | Granule exo CP1 inactive
COc1ccc(CC(=O)Nc2nc(-c3ccccc3)c(C(C)=O)s2)cc1OC	Exocytosis inh 78.0 | Granule exo CP1 inactive
COC(=O)C1CN(CCc2ccccc2)CCS(=O)(=O)N1Cc1ccc(OC)cc1 (stereo unspecified)	none (no result: MC4R ag barr, NTR1 agonist, MC4R antag cAMP, Exocytosis inh, A1 inh)
O=C(NCCCN1CCOCC1)c1ccc(/C=C2\Oc3ccccc3N(Cc3ccccc3F)C2=O)cc1	MC4R ag barr 8.9, Exocytosis inh 62.9 | Granule exo CP1 inactive
CN1C(C(=O)NCC2CC2)CC2Cn3c(nc4cc(Cl)c(Cl)cc43)C21 (stereo unspecified)	none
Nc1c(C(=O)c2ccc(Cl)cc2)sc2c1c(=O)[nH]c(=O)n2-c1ccccc1	none
Cc1csc(NC(=O)CSc2nnc(-c3ccoc3C)o2)n1	none
CCc1ccc2nc(N(CCCN(C)C)C(=O)c3ccc(S(=O)(=O)N4CCCc5ccccc54)cc3)sc2c1	Exocytosis inh 56.5 | Granule exo CP1 inactive
CN(C)CCNC(=O)c1cccc2nc3c(ccc4ccccc43)nc12	Exocytosis inh 62.1 (no result: NTR1 agonist, A1 inh) | Granule exo CP1 inactive
N#Cc1ccccc1S(=O)(=O)N1CCN(S(=O)(=O)c2ccc(Br)c(C(=O)O)c2)CC1	Exocytosis inh 59.2 | Granule exo CP1 inactive
C[C@H](CO)N1C[C@H](C)[C@@H](CN(C)S(C)(=O)=O)Oc2ccc(N(C)C)cc2C1=O	Exocytosis inh 60.0 | Granule exo CP1 inactive
CC1=C(C(=O)OCc2ccccc2)C(c2ccc(Cl)cc2Cl)NC(=O)N1CCCC(=O)O (stereo unspecified)	Exocytosis inh 75.4 (no result: sPLA2-III inh) | Granule exo CP1 inactive
O=S(=O)(NC1=NCCCCC1)c1ccc(F)cc1F	none
CC(=O)Nc1cc(-c2ccccc2F)cn2c(-c3ccccc3)cnc12	MC4R ag barr 8.3, Exocytosis inh 79.2 (no result: NTR1 agonist, A1 inh) | Granule exo CP1 94.1
C=CCN1C(=O)c2ccccc2NC1c1cc(Br)cs1 (stereo unspecified)	none
CCOC(=O)C1=C(C)NC(C)=C(C(=O)OCC)C1C(=O)OCC(=O)NCc1ccco1	none
Cc1nc2ccccc2n1CC(O)Cn1c2ccccc2c2ccccc21 (stereo unspecified)	Exocytosis inh 58 | Granule exo CP1 inactive
Cc1ccc(C)c(N2CCN(CCCNC(=O)Cn3c(=O)c4cccn4c4cccnc43)CC2)c1	Exocytosis inh 75 | Granule exo CP1 inactive
Cc1cc(NC(=O)CCN2CCN(C/C=C/c3ccccc3)CC2)ccc1Br	Exocytosis inh 60 | Granule exo CP1 inactive
CCOC(=O)c1c(CSc2ccccc2)n(C)c2cc(Br)c(O)c(CN(C)C)c12	Exocytosis inh 73.0 | Granule exo CP1 106.6
COC(=O)[C@]12C[C@H](CC(=O)NCc3ccc(OC)c(OC)c3)C(=O)N(Cc3cccc4ccccc34)C1=C[C@H](C1CCCC1)O[C@@H]2C	none (no result: MC4R ag barr, NTR1 agonist, MC4R antag cAMP, Exocytosis inh, A1 inh)
COc1cccc(-c2nc(NC(C)(C)C)c3ccccc3n2)c1O	Exocytosis inh 56.4 | Granule exo CP1 inactive
CC1CN(CC(O)COC(c2ccc(Cl)cc2)c2ccc(Cl)cc2)CC(C)O1 (stereo unspecified)	none
